What all share (assay type): functional
The test system of test [1] is Rattus norvegicus. Put plainly: Percent change in total plasma cholesterol in hypercholesterolemic rats dosed at 100 mg/kg/day for 8 days.
Test [2] has as its system Rattus norvegicus. Put plainly: Percent change in high-density lipoprotein cholesterol following oral administration of compound in normal chow-fed rats at 100 mg/kg/day for 4 days. Summed up: (§1)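 Chow-fed male Sprague–Dawley CD rats, 60–80 g, gavaged 100 mg/kg/day for 4 days in 1.3% Tween 80/0.25% CMC. Fasted overnight, bled 24 h after the last dose. Total cholesterol and glycerol-blanked triglycerides read enzymatically; lipoproteins by FPLC with cholesterol per fraction. % change versus control; six per group, p < 0.05.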

The subject of test [3] is Cricetinae gen. sp. Put plainly: Percent change in high-density lipoprotein cholesterol following oral administration of compound in hypercholesterolemic hamsters at 100 mg/kg/day for 14 days. Summed up:
(§2)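 Male Syrian Golden hamsters pre-fed chow plus 0.25% cholesterol for 2 weeks and kept on it. Dosed 100 mg/kg/day by oral gavage in 2% Tween 80/saline for 14 days. Serum total cholesterol and glycerol-blanked triglycerides read enzymatically; lipoproteins separated by FPLC with cholesterol measured in each fraction. % change versus vehicle controls; six per group, p < 0.05.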

Test [4] relates to Cricetinae gen. sp. Put plainly: Percent change in low-density lipoprotein cholesterol following oral administration of compound in hypercholesterolemic hamsters at 100 mg/kg/day for 14 days. The gist of the method:
as §2

Test [5] concerns Rattus norvegicus. The test is described as follows: Percent change in high-density lipoprotein cholesterol in hypercholesterolemic rats dosed at 100 mg/kg/day for 8 days.
Test [6] deals with Cricetinae gen. sp. Put plainly: Percent change in very low-density lipoprotein cholesterol following oral administration of compound in hypercholesterolemic hamsters at 100 mg/kg/day for 14 days. Summed up:
as §2

Test [7] relates to Rattus norvegicus. Put plainly: Percent change in triglycerides following oral administration of compound in normal chow-fed rats at 100 mg/kg/day for 4 days. Summed up:
as §1

Test [8] deals with Cricetinae gen. sp. Put plainly: Percent change in total plasma cholesterol following oral administration of compound in hypercholesterolemic hamsters at 100 mg/kg/day for 14 days. The gist of the method:
as §2

For test [9], the system named is Rattus norvegicus. Put plainly: Percent change in triglycerides in hypercholesterolemic rats at a dose of 100 mg/kg/day for 8 days.
In test [10] the test system is Rattus norvegicus. The test is described as follows: Percent change in total plasma cholesterol following oral administration of compound in normal chow-fed rats at 100 mg/kg/day for 4 days. The gist of the method: as §1
For test [11], the system named is Rattus norvegicus. Put plainly: Percent change in low-density lipoprotein cholesterol following oral administration of compound in normal chow-fed rats at 100 mg/kg/day for 4 days. The gist of the method: as §1
Test [12] has as its system Rattus norvegicus. The test is described as follows: Percent change in very low-density lipoprotein cholesterol following oral administration of compound in normal chow-fed rats at 100 mg/kg/day for 4 days. Summed up: as §1
Test [13] concerns Cricetinae gen. sp. Put plainly: Percent change in triglycerides following oral administration of compound in hypercholesterolemic hamsters at 100 mg/kg/day for 14 days. Summed up:
as §2

Turning to `CCN1CC(=O)N(c2c(C)cccc2Cl)C1=S`, the Change is reported as -34% in test [1]; 62.9% in [2]; 13.8% in test [3]; -39.1% in test [4]; 222% in test [5]; -74.4% in test [6]. For the same compound, the Change in test [7] is on record as -57.1%; in [8], -32.2%; in test [9], -20%; in test [10], 79.8%; in [11], -35%; in [12] it was 41.4%. Besides, in [13], the Change is recorded as -77.1%.

Regarding `CCN1CC(=O)N(c2ccc(C)cc2C)C1=S`, the Change in test [1] is on record as 25%; in [2], 61.2%; in test [3] it was 33.3%; in test [4], -11.6%; in [5], 83%; in test [6], 14.5%. For the same compound, the Change in test [7] is -35.4%; in test [8], 10.7%; in test [9] it was -34%; in [10], 55.5%; in test [11] it was 8.3%; in test [12], 15.6%. Moreover, the Change in test [13] was found to be 9.6%.

For `CCN1CCC(=O)N(c2ccc(Cl)cc2C)C1=S`, the Change in test [1] is on record as 40%; in test [2], 75.5%; in test [3] it was 47.8%; in test [4], -26.8%; in test [5], 126%; in [6], 6.3%. For the same compound, the Change in test [7] is reported as -53.1%; in test [8], 2%; in [9], -16%; in test [10], 80.7%; in test [11], 38.9%; in test [12], -15%. Besides, the Change in test [13] is reported as -30.7%.

On to `COc1ccc(Cl)cc1N1C(=O)CON(C)C1=S`, for which the Change in test [1] is listed as 44%; in [2], 71.3%; in test [3], 23.5%; in test [4], -20.2%; in test [5], 78%; in test [6], -32.6%. The Change in test [7] was -7.4%; in [8], -7.9%; in test [9], 7%; in test [10], 67.7%; in [11], 8.6%; in test [12] it was 25%. For the same compound, the Change in [13] was -26.5%.

With `Cc1ccc(C)c(N2C(=O)CON(C)C2=S)c1`, the Change in [1] is given as 28%; in test [2] it was 87.2%; in test [3], 48.3%; in test [4], -40.1%; in test [5], 72%; in test [6], -25.5%. Besides, the Change in test [7] was -31.6%; in test [8], -13.8%; in test [9], 26%; in test [10], 75.2%; in test [11], 9.1%; in [12] it was 61.5%. For the same compound, the Change in test [13] is listed as -23.8%.

As to `CCN1CCC(=O)N(c2c(C)cccc2C)C1=S`, the Change was 11% in [1]; 97.4% in test [2]; 0.7% in test [3]; 24% in [4]; 184% in [5]; 22.7% in test [6]. The Change is -11.4% in test [7]; -3% in [8]; -12% in test [9]; 70.4% in [10]; 0% in test [11]; -5.2% in test [12]. Moreover, in test [13], the Change came to 8.6%.

As for `Cc1cccc(C)c1N1C(=O)CN(C(C)C)C1=S`, the Change in test [1] is reported as -25%; in [2], 71.2%; in [3] it was 1.7%; in [4], 17.2%; in [5] it was 146%; in test [6] it was 8.9%. The Change is given as -42.9% in [7]; -3.1% in test [8]; -43% in test [9]; 56.1% in test [10]; -5.8% in [11]; -10.5% in test [12]. Also, the Change in test [13] is listed as -7.3%.

Turning to `CCN1CC(=O)N(c2ccccc2C(C)C)C1=S`, the Change was 71% in test [1]; 90.6% in test [2]; 19.5% in test [3]; -41% in test [4]; 201% in test [5]; -4.5% in test [6]. For the same compound, the Change in test [7] was -27.5%; in test [8], -5.9%; in test [9] it was 10%; in test [10], 111.4%; in test [11], 24.6%; in test [12] it was 73.7%. In addition, the Change in test [13] is reported as -10.1%.

`CCN1CC(=O)N(c2cccc(Cl)c2Cl)C1=S`: the Change is reported as 11% in test [1]; 85.3% in test [2]; 0% in [3]; -8.1% in test [4]; 98% in test [5]; -5.9% in [6]. The Change is reported as 18.3% in test [7]; -8% in test [8]; -23% in test [9]; 89.6% in test [10]; 20.4% in test [11]; 57.9% in test [12]. Besides, the Change in test [13] was -12.3%.

For `Cc1cccc(Cl)c1N1C(=O)CON(C)C1=S`, the Change in [1] is given as -2.7%; in test [2], 52.8%; in [3], -28.1%; in test [4], -22.4%; in test [5], 100%; in test [6], 5.2%. The Change in test [7] is listed as -61.5%; in test [8] it was -21.4%; in [9], -30%; in [10], 40.4%; in test [11] it was 11.7%; in test [12] it was 80.8%. In addition, the Change in [13] was determined as 38.6%.

In the case of `CCN1C(=S)N(c2cc(Cl)ccc2C)C(=O)C1OC` (stereo not drawn), the Change in [1] was 6%; in test [2], 91.6%; in test [3], 57.4%; in test [4], -19%; in test [5] it was 140%; in test [6], -35.8%. The Change in [7] is reported as -10.6%; in test [8], 3.8%; in test [9], -33%; in test [10], 102.3%; in test [11], 11.9%; in [12] it was 83.6%. In addition, in [13], the Change is given as -36.4%.
